ChEMBL document CHEMBL1154775, “Discovery of dermorphin-based affinity labels with subnanomolar affinity for mu opioid receptors” (J Med Chem, 2009)
The source made the active and inactive calls. The rule behind the calls is not given here. Numbered stars: 1 amine (or outer) side, 2 acyl side, 3 side chain; on linkers, the order of the positions; unused ones are H or OH. Square brackets hold non-standard residues; d marks the D form. Peptide text beside a SMILES is read from it. X6 = O=C(CBr)N(CCCC[C@@H](N[*:1])C(=O)[*:2])C(=O)CBr; X1 = O=C(CBr)N(CCC[C@@H](N[*:1])C(=O)[*:2])C(=O)CBr; X7 = CC(=O)N(CCCC[C@@H](N[*:1])C(=O)[*:2])C(C)=O; X8 = CC(=O)N(CCC[C@@H](N[*:1])C(=O)[*:2])C(C)=O; X5 = O=C([C@@H](CCCCN(N=C=S)N=C=S)N[*:1])[*:2]; X4 = O=C([C@@H](CCCN(N=C=S)N=C=S)N[*:1])[*:2]

Assays:
[1] = molecular target: Mu-type opioid receptor (Cavia porcellus, UniProt P97266); experiment: Displacement of beta-[3H]FNA from mu opioid receptor in guinea pig brain membrane; assay type: cell membranes
Mu-type opioid receptor (Cavia porcellus, UniProt P97266), sequence (P97266 whole entry): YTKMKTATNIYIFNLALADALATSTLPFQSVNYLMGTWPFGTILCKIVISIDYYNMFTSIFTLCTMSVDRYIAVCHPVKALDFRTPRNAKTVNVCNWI

[2] = molecular target: Mu-type opioid receptor (Rattus norvegicus) (UniProt P33535); experiment: Inhibition of [3H]naloxone binding to mu opioid receptor in rat brain membrane; assay type: cell membranes
Mu-type opioid receptor (Rattus norvegicus), sequence (P33535 whole entry): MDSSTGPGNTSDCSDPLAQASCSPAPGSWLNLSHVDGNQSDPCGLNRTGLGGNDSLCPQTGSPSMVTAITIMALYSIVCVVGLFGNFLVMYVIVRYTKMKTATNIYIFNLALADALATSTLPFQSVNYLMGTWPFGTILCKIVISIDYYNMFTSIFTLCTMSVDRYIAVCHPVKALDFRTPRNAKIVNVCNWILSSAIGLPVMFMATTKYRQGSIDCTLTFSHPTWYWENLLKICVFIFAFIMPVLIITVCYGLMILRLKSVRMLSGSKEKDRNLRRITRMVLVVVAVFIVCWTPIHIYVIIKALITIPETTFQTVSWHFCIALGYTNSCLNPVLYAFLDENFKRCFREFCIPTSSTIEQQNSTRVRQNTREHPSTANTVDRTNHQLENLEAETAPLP

[3] = molecular target: Mu-type opioid receptor (Cavia porcellus) (UniProt P97266); experiment: Ratio of compound IC50 to beta-FNA IC50 for mu opioid receptor in guinea pig brain membrane; assay type: cell membranes
Mu-type opioid receptor (Cavia porcellus), sequence (P97266 whole entry): as the sequence (P97266 whole entry) above

[4] = molecular target: T1, Mu-type opioid receptor (Homo sapiens, UniProt P35372); experiment: Displacement of [3H]DAMGO from mu opioid receptor expressed in CHO cells after 90 mins by scintillation counting; assay type: cell-based
T1 sequence (P35372 whole entry): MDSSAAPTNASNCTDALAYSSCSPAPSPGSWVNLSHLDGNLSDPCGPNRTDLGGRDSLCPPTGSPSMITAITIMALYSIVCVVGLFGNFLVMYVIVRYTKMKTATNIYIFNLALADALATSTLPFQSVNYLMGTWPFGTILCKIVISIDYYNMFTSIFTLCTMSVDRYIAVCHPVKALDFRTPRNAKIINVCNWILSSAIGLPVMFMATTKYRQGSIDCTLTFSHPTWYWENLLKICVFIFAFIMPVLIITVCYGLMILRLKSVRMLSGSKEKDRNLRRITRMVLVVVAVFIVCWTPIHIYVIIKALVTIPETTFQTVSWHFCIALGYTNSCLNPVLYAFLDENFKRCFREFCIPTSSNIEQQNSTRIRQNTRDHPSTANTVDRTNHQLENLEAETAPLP
How it was run: (§1)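 Competitive radioligand binding on CHO cells stably expressing MOR or DOR. Radioligand was [3H]DAMGO for MOR and [3H]DPDPE for DOR. IC50 values were measured under standard conditions.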

[5] = molecular target: Delta-type opioid receptor (Homo sapiens, UniProt P41143); experiment: Displacement of [3H]DPDPE from delta opioid receptor expressed in CHO cells after 90 mins by scintillation counting; assay type: cell-based; how it was run: as §1
Delta-type opioid receptor, sequence (P41143 whole entry): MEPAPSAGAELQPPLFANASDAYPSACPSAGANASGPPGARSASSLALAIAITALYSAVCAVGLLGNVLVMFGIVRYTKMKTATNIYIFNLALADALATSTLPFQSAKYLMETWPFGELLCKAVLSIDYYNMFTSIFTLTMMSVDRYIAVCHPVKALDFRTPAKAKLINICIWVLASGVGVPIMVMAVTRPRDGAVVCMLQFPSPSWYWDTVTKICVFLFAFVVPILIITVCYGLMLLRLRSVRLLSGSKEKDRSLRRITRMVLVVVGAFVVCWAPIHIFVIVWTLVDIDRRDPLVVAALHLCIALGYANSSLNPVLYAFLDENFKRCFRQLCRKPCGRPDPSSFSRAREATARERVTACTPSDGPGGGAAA

[6] = molecular target: T1, Mu-type opioid receptor; experiment: Displacement of [3H]DAMGO from mu opioid receptor expressed in CHO cells after 90 mins by scintillation counting relative to dermorphin; assay type: cell-based
[7] = Selectivity ratio of IC50 for delta opioid receptor to IC50 for mu opioid receptor
How it was run: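 MOR selectivity was calculated as the ratio of DOR IC50 to MOR IC50. Both IC50s came from CHO-cell binding, with [3H]DPDPE as the DOR radioligand and [3H]DAMGO as the MOR radioligand. Ratios depend on the radioligand concentration used.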

[8] = molecular target: T1, Mu-type opioid receptor; experiment: Ratio of dermorphin IC50 to compound IC50 for mu opioid receptor expressed in CHO cells; assay type: cell-based
[9] = molecular target: T1, Mu-type opioid receptor; experiment: Inhibition of [3H]DAMGO binding to mu opioid receptor expressed in CHO cells after 90 mins by WRIB assay; assay type: cell-based
How it was run: (§2)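 Wash-resistant inhibition of binding in MOR-expressing CHO cell membranes. Membranes were incubated with peptide, either near its IC50 or at higher concentrations, then washed extensively to remove noncovalently bound ligand. Remaining [3H]DAMGO binding was then measured and expressed as % inhibition against untreated control. Acetylated reversible analogues were run alongside to verify that the wash was complete.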

[10] = molecular target: T1, Mu-type opioid receptor; conditions: CHO; 0.11 nM
[11] = Ratio of dermorphin selectivity for mu opioid receptor over delta opioid receptor to compound selectivity for mu opioid receptor over delta opioid receptor
[12] = molecular target: T1, Mu-type opioid receptor; conditions: CHO; 0.43 nM
[13] = molecular target: T1, Mu-type opioid receptor; experiment: Inhibition of [3H]DAMGO binding to mu opioid receptor expressed in CHO cells at 0.4 nM after 90 mins by WRIB assay; assay type: cell-based; how it was run: as §2
[14] = molecular target: T1, Mu-type opioid receptor; experiment: Inhibition of [3H]DAMGO binding to mu opioid receptor expressed in CHO cells at 7 nM after 90 mins by WRIB assay; assay type: cell-based; how it was run: as §2
[15] = molecular target: Mu-type opioid receptor (Rattus norvegicus) (UniProt P33535); experiment: (§3) Inhibition of [3H]DAMGO binding to mu opioid receptor in rat brain membrane; assay type: cell membranes
[16] = molecular target: Mu-type opioid receptor (Rattus norvegicus, UniProt P33535); experiment: as §3; assay type: cell membranes
Mu-type opioid receptor (Rattus norvegicus, UniProt P33535), sequence (P33535 whole entry): as the sequence (P33535 whole entry) above

## COC(=O)/C=C/C(=O)N[C@@H]1CC[C@@]2(O)[C@H]3Cc4ccc(O)c5c4[C@@]2(CCN3CC2CC2)[C@H]1O5
[1]
  IC50: 2.2 nM

## C[C@@H](NC(=O)[C@@H](N)Cc1ccc(O)cc1)C(=O)NCC(=O)N(C)c1ccccc1
[2]
  inhibition: Dose-dependent effect

## N[C@@H](Cc1ccc(O)cc1)C(=O)N[C@H](CCCN(C(=O)CBr)C(=O)CBr)C(=O)N[C@@H](Cc1ccccc1)C(=O)NCC(=O)N[C@@H](Cc1ccc(O)cc1)C(=O)N1CCC[C@H]1C(=O)N[C@@H](CO)C(=O)O (H-Y[X1]FGYPS-OH)
[3]
  Ratio IC50: 3
[4]
  IC50: 0.11 nM
[5]
  IC50: 342 nM
[6]
  Activity: 6.54
[7]
  Ratio IC50: 3110
[8]
  Ratio IC50: 7
[9]
  inhibition: Dose-dependent effect
[10]
  inhibition: inactive

## N[C@@H](Cc1ccc(O)cc1)C(=O)N[C@H](CCCN(N=C=S)N=C=S)C(=O)N[C@@H](Cc1ccccc1)C(=O)NCC(=O)N[C@@H](Cc1ccc(O)cc1)C(=O)N1CCC[C@H]1C(=O)N[C@@H](CO)C(=O)O (H-Y[X4]FGYPS-OH)
[3]
  Ratio IC50: 3
[4]
  IC50: 0.81 nM
[5]
  IC50: 23.8 nM
[6]
  Activity: 0.89
[7]
  Ratio IC50: 29
[11]
  Ratio: 9
[12]
  inhibition: 40%

## N[C@@H](Cc1ccc(O)cc1)C(=O)N[C@H](CCCCN(N=C=S)N=C=S)C(=O)N[C@@H](Cc1ccccc1)C(=O)NCC(=O)N[C@@H](Cc1ccc(O)cc1)C(=O)N1CCC[C@H]1C(=O)N[C@@H](CO)C(=O)O (H-Y[X5]FGYPS-OH)
[4]
  IC50: 0.38 nM
[5]
  IC50: 97.1 nM
[6]
  Activity: 1.89
[7]
  Ratio IC50: 255
[8]
  Ratio IC50: 2
[9]
  inhibition: Dose-dependent effect
[13]
  inhibition: 31%

## N[C@@H](Cc1ccc(O)cc1)C(=O)N[C@H](CCCCN(C(=O)CBr)C(=O)CBr)C(=O)N[C@@H](Cc1ccccc1)C(=O)NCC(=O)N[C@@H](Cc1ccc(O)cc1)C(=O)N1CCC[C@H]1C(=O)N[C@@H](CO)C(=O)O (H-Y[X6]FGYPS-OH)
[3]
  Ratio IC50: 3
[4]
  IC50: 5.23 nM
[5]
  IC50: 382 nM
[6]
  Activity: 0.14
[7]
  Ratio IC50: 73
[11]
  Ratio: 4
[14]
  inhibition: 32%

## CC(=O)N(CCCC[C@@H](NC(=O)[C@@H](N)Cc1ccc(O)cc1)C(=O)N[C@@H](Cc1ccccc1)C(=O)NCC(=O)N[C@@H](Cc1ccc(O)cc1)C(=O)N1CCC[C@H]1C(=O)N[C@@H](CO)C(=O)O)C(C)=O (H-Y[X7]FGYPS-OH)
[4]
  IC50: 29.8 nM
[5]
  IC50: 436 nM
[6]
  Activity: 0.02
[7]
  Ratio IC50: 15

## CC(=O)N(CCC[C@@H](NC(=O)[C@@H](N)Cc1ccc(O)cc1)C(=O)N[C@@H](Cc1ccccc1)C(=O)NCC(=O)N[C@@H](Cc1ccc(O)cc1)C(=O)N1CCC[C@H]1C(=O)N[C@@H](CO)C(=O)O)C(C)=O (H-Y[X8]FGYPS-OH)
[4]
  IC50: 4.25 nM
[5]
  IC50: 272 nM
[6]
  Activity: 0.17
[7]
  Ratio IC50: 64

## CC(C)C[C@@H](CSSc1ncccc1[N+](=O)[O-])NC(=O)[C@H](Cc1ccccc1)NC(=O)CNC(=O)C(C)NC(=O)[C@@H](N)Cc1ccc(O)cc1 (stereo in doubt)
[15]
  inhibition: Dose-dependent effect
[16]
  IC50: 19 nM
